Assay results from article PMC7883929 (Molecular Vision, 2021).
“Also recorded” adds a separate entry of the source. Like-named read-outs stand apart in the source and are kept apart here.

Assays:
[1] = cited from earlier work
[2] = system: laser-induced glaucoma model in monkeys; details: at 6 h, cited from earlier work
hTM-80 cells = experiment: Superoxide dismutase activity assay; format: cell-based, human; details: 100 µM, overnight/24 h
normotensive rat eyes = experiment: IOP measurement in normotensive Sprague Dawley rats; format: in vivo; details: Travoprost 0.004% single eye drop, 6 h time point only
Method in brief: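 Adult (10-week) female Sprague Dawley rats, n = 3/group, housed under dim light (90 lux) and dosed under a masked protocol. Each received a single 30 µl topical drop in PBS: saline vehicle, 0.004% travoprost positive control, or test compound. IOP was read by TonoLab rebound tonometry at 0, 3, 6, 24, 48 and 72 h. The contralateral eye served as control. Dosing was repeated three times per rat after 7-day washouts. Rank-sum test, mean ± SEM.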

Q: Which IOP-lowering ability [1] does the source give for `O=C(CCC/C=C\C[C@@H]1[C@@H](CC[C@@H](O)CCc2ccccc2)[C@H](O)C[C@@H]1O)OCCCCO[N+](=O)[O-]` [LBN, Latanoprostene bunod] here?
A: Its IOP-lowering ability is −9.0 mm/Hg.

Q: With `CC(C)OC(=O)CCC/C=C\C[C@@H]1[C@@H](CC[C@@H](O)CCc2ccccc2)[C@H](O)C[C@@H]1O` [latanoprost] as the molecule, how does the IOP-lowering ability [1] read?
A: Its IOP-lowering ability is −7.7 mm/Hg.

Q: Which IOP lowering ([2]; dose 500 µg) does the source give for `O=[N+]([O-])OCC(CO[N+](=O)[O-])O[N+](=O)[O-]` [GTN, glyceryl trinitrate] here?
A: The IOP lowering was 13%.

Q: For `CC1(C)CC(O[N+](=O)[O-])CC(C)(C)N1[O]` [4-nitro-TEMPOL], which IOP lowering ([2]; dose 150 µg/eye drop) is on record?
A: Its IOP lowering is 20%.

Q: For `[NH-]c1c[n+](N2CCOCC2)no1` [SIN-1, Linsidomine], which “SOD enzyme level (in words)” value (hTM-80 cells) is on record?
A: The value was “did not increase the SOD enzyme; also recorded: did not increase the SOD level”.

Q: For `CC1(C)CC(N)CC(C)(C)N1[O]` [SA-3, 4-amino TEMPOL], which “SOD enzyme level (in words)” value (hTM-80 cells) is on record?
A: The value was “the effect was comparable to that of a standard SOD mimetic SA-3 compound”.

Q: Which IOP lowering (normotensive rat eyes) does the source give for `CC(C)OC(=O)CCC/C=C\C[C@@H]1[C@@H](/C=C/[C@@H](O)COc2cccc(C(F)(F)F)c2)[C@H](O)C[C@@H]1O` [Travoprost] here?
A: The IOP lowering was 14%.
